Assay type in all cases: protein-complex assay
In experiment [1] the target is T1, GABA-A receptor; alpha-6/beta-3/gamma-2 (Homo sapiens, UniProt P18507+P28472+Q16445). As to the kind of experiment: Inhibition of Gamma-aminobutyric acid A receptor alpha-6-beta-3-gamma-2 at 1 uM. Summed up:
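Competition binding on Ltk⁻ cells expressing human α6β3γ2, radioligand [³H]Ro 15-4513. Cells scraped into PBS, spun at 3000g, resuspended in 10 mM KH₂PO₄/100 mM KCl pH 7.4. Nonspecific binding with 10⁻⁵ M diazepam; 1 h to equilibrium at 4 °C; filtration, ice-cold buffer wash, scintillation counting.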

The target of experiment [2] is T2, GABA-A receptor; alpha-5/beta-3/gamma-2 (Homo sapiens, UniProt P18507+P28472+P31644).
T2 sequence (P18507 whole entry): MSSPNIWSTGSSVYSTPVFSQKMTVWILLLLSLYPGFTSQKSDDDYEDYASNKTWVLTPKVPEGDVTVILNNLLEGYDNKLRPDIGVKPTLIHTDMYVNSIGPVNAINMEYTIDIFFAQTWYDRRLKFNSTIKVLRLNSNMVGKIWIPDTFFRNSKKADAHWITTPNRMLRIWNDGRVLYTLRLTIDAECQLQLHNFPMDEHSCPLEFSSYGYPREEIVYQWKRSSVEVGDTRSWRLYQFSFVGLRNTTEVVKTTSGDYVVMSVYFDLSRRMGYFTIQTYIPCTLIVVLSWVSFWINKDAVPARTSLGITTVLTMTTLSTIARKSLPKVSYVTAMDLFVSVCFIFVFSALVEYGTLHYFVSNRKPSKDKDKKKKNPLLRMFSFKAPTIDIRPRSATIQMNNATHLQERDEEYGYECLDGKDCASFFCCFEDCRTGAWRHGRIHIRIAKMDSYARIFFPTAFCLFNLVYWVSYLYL
T2 sequence (P28472 whole entry): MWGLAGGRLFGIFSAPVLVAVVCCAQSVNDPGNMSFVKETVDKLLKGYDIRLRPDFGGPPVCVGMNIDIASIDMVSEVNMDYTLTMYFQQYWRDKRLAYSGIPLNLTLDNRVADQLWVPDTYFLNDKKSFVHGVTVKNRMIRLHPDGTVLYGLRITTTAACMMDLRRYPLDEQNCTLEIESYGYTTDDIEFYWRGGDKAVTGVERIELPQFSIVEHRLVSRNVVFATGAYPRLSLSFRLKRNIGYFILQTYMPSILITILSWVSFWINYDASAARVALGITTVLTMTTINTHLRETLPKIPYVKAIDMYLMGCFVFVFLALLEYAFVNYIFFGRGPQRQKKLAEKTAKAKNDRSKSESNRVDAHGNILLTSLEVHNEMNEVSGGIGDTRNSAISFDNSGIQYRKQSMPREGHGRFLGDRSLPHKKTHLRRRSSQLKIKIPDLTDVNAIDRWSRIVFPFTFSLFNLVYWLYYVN
T2 sequence (P31644 whole entry): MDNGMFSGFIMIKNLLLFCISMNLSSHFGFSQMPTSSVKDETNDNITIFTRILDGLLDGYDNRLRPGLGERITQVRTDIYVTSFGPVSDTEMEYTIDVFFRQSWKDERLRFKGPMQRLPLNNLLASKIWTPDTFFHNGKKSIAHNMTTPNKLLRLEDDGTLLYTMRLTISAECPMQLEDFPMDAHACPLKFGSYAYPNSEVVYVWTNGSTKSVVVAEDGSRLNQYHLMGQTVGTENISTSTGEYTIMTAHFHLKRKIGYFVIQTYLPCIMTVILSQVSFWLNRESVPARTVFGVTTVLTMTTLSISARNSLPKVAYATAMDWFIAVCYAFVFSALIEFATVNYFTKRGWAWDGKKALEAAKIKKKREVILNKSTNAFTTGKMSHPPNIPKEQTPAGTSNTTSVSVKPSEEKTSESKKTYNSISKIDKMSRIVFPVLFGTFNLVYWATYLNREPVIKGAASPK
As to the kind of experiment: Binding affinity for Gamma-aminobutyric acid A receptor alpha-5-beta-3-gamma-2.

Experiment [3] has as its target GABA-A receptor; alpha-1/beta-3/gamma-2 (Homo sapiens) (UniProt P14867+P18507+P28472). Put plainly: Inhibition of GABA-A benzodiazepine receptor alpha-1-beta-3-gamma-2 subunits at 1 uM.
Experiment [4] deals with GABA-A receptor; alpha-2/beta-3/gamma-2 (Homo sapiens) (UniProt P18507+P28472+P47869). As to the kind of experiment: Inhibition of GABA-A benzodiazepine receptor alpha-2-beta-3-gamma-2 subunits at 1 uM.
Experiment [5] has as its target GABA-A receptor; alpha-3/beta-3/gamma-2 (Homo sapiens) (UniProt P18507+P28472+P34903). As to the kind of experiment: Inhibition of GABA-A benzodiazepine receptor alpha-3-beta-3-gamma-2 subunits at 1 uM.
For experiment [6], the target named is T1, GABA-A receptor; alpha-6/beta-3/gamma-2. Put plainly: Binding affinity against Gamma-aminobutyric acid A receptor alpha-6-beta-3-gamma-2. The procedure, abridged: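 Cells scraped into PBS, spun at 3000g, resuspended in 10 mM KH₂PO₄/100 mM KCl pH 7.4. Nonspecific binding with 10⁻⁵ M diazepam; 1 h to equilibrium at 4 °C; filtration, ice-cold buffer wash, scintillation counting.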

Experiment [7] addresses T3, GABA-A receptor; alpha-2/beta-3/gamma-2 (Homo sapiens, UniProt P18507+P28472+P47869).
T3 sequence (P18507 whole entry): T2 sequence (P18507 whole entry)
T3 sequence (P28472 whole entry): T2 sequence (P28472 whole entry)
T3 sequence (P47869 whole entry): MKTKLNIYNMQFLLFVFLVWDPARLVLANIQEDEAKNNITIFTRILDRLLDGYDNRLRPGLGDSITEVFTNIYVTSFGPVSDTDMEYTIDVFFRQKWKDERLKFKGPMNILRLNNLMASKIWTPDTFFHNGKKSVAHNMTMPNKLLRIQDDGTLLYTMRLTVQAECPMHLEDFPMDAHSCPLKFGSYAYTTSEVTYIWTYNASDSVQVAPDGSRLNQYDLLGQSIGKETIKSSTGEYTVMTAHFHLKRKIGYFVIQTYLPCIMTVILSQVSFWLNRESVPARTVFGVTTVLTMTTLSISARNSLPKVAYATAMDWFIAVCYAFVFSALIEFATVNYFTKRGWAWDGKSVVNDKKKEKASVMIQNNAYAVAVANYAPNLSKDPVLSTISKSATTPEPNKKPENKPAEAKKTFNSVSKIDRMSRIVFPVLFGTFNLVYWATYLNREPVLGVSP
Put plainly: Binding affinity for alpha-2-beta-3-gamma-2 GABA-A benzodiazepine receptor subunits.

The target of experiment [8] is T4, GABA-A receptor; alpha-3/beta-3/gamma-2 (Homo sapiens, UniProt P18507+P28472+P34903).
T4 sequence (P18507 whole entry): T2 sequence (P18507 whole entry)
T4 sequence (P28472 whole entry): T2 sequence (P28472 whole entry)
T4 sequence (P34903 whole entry): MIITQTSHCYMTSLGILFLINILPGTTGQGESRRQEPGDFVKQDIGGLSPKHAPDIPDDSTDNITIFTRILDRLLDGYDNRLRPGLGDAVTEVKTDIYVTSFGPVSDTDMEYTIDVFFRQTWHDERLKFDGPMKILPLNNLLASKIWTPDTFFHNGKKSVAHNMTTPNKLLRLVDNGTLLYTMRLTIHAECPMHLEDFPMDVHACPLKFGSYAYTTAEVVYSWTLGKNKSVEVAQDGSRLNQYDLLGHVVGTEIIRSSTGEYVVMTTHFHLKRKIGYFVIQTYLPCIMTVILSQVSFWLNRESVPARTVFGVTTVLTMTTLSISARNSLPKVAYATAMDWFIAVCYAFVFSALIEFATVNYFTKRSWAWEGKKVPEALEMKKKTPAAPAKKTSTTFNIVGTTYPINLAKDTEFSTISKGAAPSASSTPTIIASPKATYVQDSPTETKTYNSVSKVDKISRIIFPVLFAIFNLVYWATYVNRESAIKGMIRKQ
Put plainly: Binding affinity against alpha-3-beta-3-gamma-2 GABAA/BzR receptor subtype.

Here are results for two compounds from ChEMBL document CHEMBL1131143, “Predictive models for GABAA/benzodiazepine receptor subtypes: studies of quantitative structure-activity relationships for imidazobenzodiazepines at five recombinant GABAA/benzodiazepine receptor subtypes [alphaxbeta3gamma2 (x = 1-3, 5, and 6)] via comparative molecular field analysis” (J Med Chem, 1998).

As a reminder, the inhibition is how much of the control response was suppressed. A low value points to little suppression. By pKi is commonly meant the Ki on a negative log10 scale, so that one unit is a factor of ten. A lower pKi goes with a large Ki.

The structures appear in SMILES notation. pKi: −log10 of the molar value.

T1 sequence (Q16445 whole entry, one chain of several): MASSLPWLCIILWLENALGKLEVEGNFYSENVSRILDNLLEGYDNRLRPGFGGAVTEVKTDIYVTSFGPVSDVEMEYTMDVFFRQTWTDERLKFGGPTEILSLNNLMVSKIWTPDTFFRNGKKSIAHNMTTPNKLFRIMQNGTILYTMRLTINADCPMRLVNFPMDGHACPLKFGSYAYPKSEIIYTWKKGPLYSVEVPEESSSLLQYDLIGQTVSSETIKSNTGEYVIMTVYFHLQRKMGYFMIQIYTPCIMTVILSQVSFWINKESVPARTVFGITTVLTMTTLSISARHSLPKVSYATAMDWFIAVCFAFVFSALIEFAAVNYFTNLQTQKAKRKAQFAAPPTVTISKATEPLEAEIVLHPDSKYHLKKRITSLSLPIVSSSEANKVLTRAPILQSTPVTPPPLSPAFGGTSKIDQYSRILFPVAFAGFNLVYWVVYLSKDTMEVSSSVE

Consider `C#Cc1ccc2c(c1)C(=O)N1CCC[C@H]1c1c(-c3nc(-c4ccccc4)no3)ncn1-2`, for which the inhibition stood at 4% in experiment [1], 33% in experiment [3], 26% in experiment [4] and 19% in experiment [5]. The compound further showed a pKi in experiment [2] of 6.34.
As for `CCOC(=O)c1ncn2c1CN(C)C(=O)c1cc(Br)ccc1-2`, the pKi in experiment [6] was 7.66; in experiment [7], 7.57; in experiment [8], 7.89.
